Source: PubChem (Broad Institute)
Sampled rows, rich in hits. Any-hit rate of the full collection: about 2.6%.
Vif inh – inhibitors of HIV Vif; HEK293T cells, Vif self-association by quenched fluorescence, imaging, 24 h; inhibition, % at 7.49 µM; hit rate 0.35% among 340,000; AID 602346; in the data active = inhibition above about 50%, passing the limit was not always enough
miR122 inh – blocks miR-122 activity in Huh7 sensor cells; Huh7 miR-122 Renilla luciferase sensor, 48 h; neutral wells = 0, positive control = 100; activation (reporter increase), % at 12.5 µM; hit rate 0.3% among 340,000; AID 602342;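 active = mean replicate activation score at least 90 and every replicate individually at or above 90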;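 note: higher luciferase means less miR-122 activity so hits act as miR-122 inhibitors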
rRNA inh HTS – inhibits bacterial ribosomal RNA function over humanized ribosomes | hit rate 1.6% among 350,000 | GFP signal change (wild-type ribosome), % (test concentration not listed) | E. coli WT GFP vs humanized-ribosome RFP mutants, fluorescence, 24 h; active compounds read low; DMSO median 0, no signal -100 | AID 720706;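 active = significant combined selectivity score with lowered wild-type GFP, culture density cut under 30%, mutant RFP and density less affected; inactive = any of these conditions unmet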
S100A4 inh HTS – inhibitors of human S100A4 binding to myosin IIA peptide; P26447; S100A4/TAMRA-MyoIIA peptide fluorescence polarization; inhibition, % at 10.7 µM; hit rate 0.14% among 360,000; AID 652163;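 active = mean inhibition of at least 70% across replicates, with every replicate also reaching that level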
Target sequence (P26447 whole entry, looked up): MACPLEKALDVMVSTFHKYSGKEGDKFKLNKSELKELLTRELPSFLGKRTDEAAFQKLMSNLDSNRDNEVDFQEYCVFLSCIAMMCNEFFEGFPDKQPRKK
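Test system: S100A4 monomer protein. Medium: HEPES buffer with Ca2+, pH 7.2. Reagent: fluorescent myosin IIA peptide, 5 nM. Compound dosing: single-point compound testing. Timing: 5 min between mix addition and reading. Benchmarks: DMSO neutral and TFP positive wells.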
FN deposit inh – fibronectin deposition inhibition; AH1F fibroblasts, Alexa488-fibronectin deposition fluorescence, overnight; inhibition, % at 12.6 µM; hit rate 0.086% among 350,000; AID 743247;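 active = mean inhibition across replicates of 30% or more, regardless of how many single replicates reach that level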;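 note: positive control wells lacked labelled fibronectin entirely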
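Material: AH1F fibroblast monolayer depositing Alexa488-labelled fibronectin into matrix / Amount: 10000 AH1F cells per well / Signal: fluorescence 485/525 nm / Medium: DMEM, 2% serum / Compound: single dose, pinned / Incubation: 1 h cell adhesion before compound, then overnight fibronectin incubation / Reagent: Alexa488-FN, 24 nM final / Read-out: inhibition of fibronectin deposition signal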
Env fusion inh – blocks HIV Env-driven cell-cell fusion | HeLa-JRFL Env/CEM21 cell fusion, luciferase | inhibition, % at 12.3 µM | hit rate 1.1% among 360,000 | AID 651610;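 active = mean replicate inhibition score of at least 50 and every replicate individually at or above 50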;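 note: 0% = plate neutral controls and 100% = maraviroc near 300 nM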
* marks the source's active call; other numbers are inactive results; . = no result given; [ ] = remark or other dose.

SMILES	Vif inh	miR122 inh	rRNA inh HTS	S100A4 inh HTS	FN deposit inh	Env fusion inh
COc1nc(Nc2nc3ccccc3c(=O)[nH]2)nc2ccc(C)cc12	-2.0	9.8	16.0	-6.1	5.7	103.2*
Cc1noc(C)c1NC(=O)Nc1ccc2c(c1)C(=O)N([C@@H](C)CO)C[C@H](C)[C@@H](CN(C)Cc1ccc(C(F)(F)F)cc1)OCCCC[C@H](C)O2	.	8.1[16.7 µM]	0.4	-1.5	.	-2.8[16.7 µM]
O=C(C[C@H]1C=C[C@H](NC(=O)C2CC2)[C@@H](CO)O1)Nc1nccs1	.	.	1.1	1.8	-7.4	7.5[16.7 µM]
O=C(c1csc(Nc2cccc3ccccc23)n1)N1CCCC1	-6.9	1.4	-32.0*	-0.2	-7.7	-83.7
CC(C)NC(=O)C(=O)Nc1ccc2c(c1)N(S(=O)(=O)c1cccs1)CCC2	-4.8	-1.2	-18.2*	3.7	11.4	-1.3
O=C(CC1C(=O)NCCN1C(=O)Nc1ccc(F)cc1)Nc1cc(Cl)ccc1Cl (stereo not given)	-3.2	0.2	-27.5	-9.7	-3.1	-2.6
C[C@@H]1CN([C@H](C)CO)C(=O)c2cccc(NS(=O)(=O)c3cccs3)c2O[C@@H]1CN(C)S(=O)(=O)c1cccs1	.	-4.9[16.7 µM]	-2.5	-3.9	.	10.4[16.7 µM]
O=C(c1cccnc1)N1C[C@H]2[C@@H](c3ccccc31)[C@H](CO)N2CC1CCCCC1	.	-1.8[16.7 µM]	0.2	-1.0	.	.
C[C@@H]1CN([C@@H](C)CO)C(=O)c2cc(C3=CCCC3)cnc2O[C@H]1CN(C)C(=O)Cc1ccncc1	.	-3.1[16.7 µM]	9.0	-4.8	-2.2	6.0[16.7 µM]
CC(=O)NCCc1nc2ccccc2n1CCOc1cccc(C)c1	-1.4	3.5	-28.4*	-4.7	-1.6	8.3
C[C@H](CO)N1C[C@H](C)[C@H](CN(C)S(=O)(=O)c2ccccc2)Oc2ccc(NC(=O)CCCCCC(=O)Nc3ccccc3N)cc2C1=O	.	.	0.3	-3.1	.	.
Nc1ncccc1OCc1ccc(Cl)c(Cl)c1	-1.9	-7.0	-21.3*	3.8	-10.1	-43.4
CCC(C)(C)c1ccc(OCCCC[n+]2ccc(C)cc2)c(C(C)(C)CC)c1	.	.	.	.	1.0	126.9*
COc1cc(/C=C/C(=O)OCC(=O)NC(=O)NC(C)C)ccc1O	9.8	-2.1	-1.6	-3.7	-8.2	57.2*
COc1ccccc1CNC(=O)COC(=O)Cc1c[nH]c2ccccc12	2.5	2.6	-3.6	-1.8	1.1	3.4
O=C(CC1SC2=NCCN2C1=O)Nc1ccc(Br)cc1 (stereo not given)	53.3*	1.6	2.5	-15.0	-5.1	-6.3
O=C(C[C@H]1CC[C@H](NC(=O)Nc2cc(F)ccc2F)[C@H](CO)O1)NCc1ccncn1	.	.	0.6	-0.2	-5.1	4.0[16.7 µM]
Cc1ccc(CNc2cc(C(=O)O)ccc2Cl)s1	4.2	-1.2	-32.9*	-1.7	-3.6	-7.4
Cc1nc(CNS(=O)(=O)c2ccc3c(c2)CCCC3)cs1	3.8	.	-14.0	-3.3	-16.9	60.4*
CCN(CC)S(=O)(=O)c1cc(C(=O)Nc2ccncc2)ccc1Cl	-69.5	3.5	.	.	.	.
Cn1c(=O)c2nc(-c3ccccc3)c(-c3ccccc3)nc2n(C)c1=O	1.3	.	-20.4*	-2.8	0.4	-15.6
COCC(=O)N1C[C@@H](C)[C@H](OC)CN(C)C(=O)c2ccc(NC(=O)c3ccc(F)cc3)cc2OC[C@@H]1C	.	-2.7[16.7 µM]	-4.3	-1.5	14.7	-1.2[16.7 µM]
C[C@@H]1CN([C@H](C)CO)S(=O)(=O)c2ccc(C#Cc3ccccc3F)cc2O[C@@H]1CN(C)C	.	0.2[16.7 µM]	4.7	4.1	4.5	-0.3[16.7 µM]
Cc1ccc(S(=O)(=O)Nc2ccc(C(=O)Nc3cc(C)on3)cc2)cc1	-2.0	115.4*	.	.	8.4	-7.4
COc1ccc(CN2C(=O)c3cccnc3C2Nc2ccc(OC)c(Cl)c2)cc1 (stereo not given)	0.5	0.9	-15.1	-3.0	.	.
SMILES	Vif inh	miR122 inh	rRNA inh HTS	S100A4 inh HTS	FN deposit inh	Env fusion inh
Cc1ccc(CC(NC(=O)c2ccccc2)C(=O)NC(Cc2ccccc2)C(=O)O)cc1 (stereo not given)	-7.0	-4.8	10.2	4.4	-11.9	10.7
COc1ccc(-c2ccc3c(c2)O[C@H](CN(C)Cc2cccnc2)[C@@H](C)CN([C@H](C)CO)S3(=O)=O)cc1	.	.	-8.3	108.1*	.	9.8[16.7 µM]
COc1ccc(NC(=S)Nc2ccc3cn[nH]c3c2)cc1	1.8	11.1	2.5	-3.2	0.5	-22.6
C[C@H]1CN([C@@H](C)CO)C(=O)Cc2cc(NC(=O)Nc3cccc4ccccc34)ccc2O[C@@H]1CN(C)C(=O)Nc1ccc(F)cc1	.	-7.1[16.7 µM]	0.2	45.1	.	1.3[16.7 µM]
COc1ccc(NC(=O)Nc2ccc3c(c2)C(=O)N([C@@H](C)CO)C[C@@H](C)[C@@H](CN(C)Cc2ccc(Cl)c(Cl)c2)OCCCC[C@@H](C)O3)cc1	.	-6.6[16.7 µM]	-0.4	16.8	.	19.8[16.7 µM]
CCCNC(=O)Nc1ccc2c(c1)C(=O)N(C)C[C@@H](OC)[C@@H](C)CN[C@@H](C)CO2	.	.	3.2	111.0*	-5.9	0.5[16.7 µM]
NNc1nc2c(-c3ccc(F)cc3)nnn2c2ccccc12	-4.8	29.8	-16.6*	-6.4	3.0	-79.6
O=S(=O)(NCc1c(Cl)cccc1Oc1ccccc1)c1ccc(F)cc1	5.5	.	-39.2*	-5.5	-10.5	10.9
Cc1nn2c(NCCCn3ccnc3)cc(C(C)C)nc2c1-c1ccccc1	-11.9	.	-44.6*	7.4	23.8	-8.6
CCOC(=O)C1CCCCN1Cc1ccc(-c2ccccc2)cc1 (stereo not given)	4.1	-2.8	-29.4*	-3.1	-1.0	2.9
O=C(c1ccc(S(=O)(=O)Nc2ccc(F)cc2)cc1)N1CCN(C(=O)c2ccco2)CC1	-16.9	6.7	.	.	2.0	73.2*
CCOCc1nnc(NS(C)(=O)=O)s1	-5.7	268.5*	.	.	-4.0	-26.0
CN(C)CC(=O)Nc1ccc2c(c1)[C@@H]1C[C@@H](CC(=O)NCc3ccncc3)O[C@@H](CO)[C@@H]1O2	.	-1.6[16.7 µM]	4.1	7.0	-9.3	-1.4[16.7 µM]
O=C1N[C@@H](c2ccccc2)COCc2cn(nn2)CC[C@@H](Cc2ccc(C(F)(F)F)cc2)C(=O)N[C@@H](c2ccccc2)COCc2cn(nn2)CC[C@H]1Cc1ccc(C(F)(F)F)cc1	.	.	-3.1	.	-5.8	.
O=C(/C=C/c1ccccc1)NC(NC(=S)Nc1cccc(O)c1)C(Cl)(Cl)Cl (stereo not given)	6.3	.	.	.	.	-32.5
Cc1cccc(NC(=O)CNC(=O)Cn2ncc(Cl)c(Cl)c2=O)c1C	56.8*	38.5	.	.	.	.
COc1ccc([N+](=O)[O-])cc1/C=N/NC(=O)CNC(=O)C(c1ccccc1)c1ccccc1	4.4	-8.3	.	.	.	.
O=C(c1c[nH]c2ccccc12)C(Cl)c1ccccc1 (stereo not given)	25.8	-9.3	-23.6*	1.4	3.5	-154.4
CO[C@@H](CN(C)C(=O)c1ccc2c(c1)OCO2)[C@@H](C)CN([C@H](C)CO)S(=O)(=O)c1ccc(C)cc1	.	.	-0.5	-5.0	-2.1	.
Cc1cc[n+](CC[n+]2ccc(C)cc2)cc1	-0.6	-4.4	12.5	1.5	-2.4	-31.1
